Rows were chosen to be rich in hits. Some 2.5% of all compounds tested hit in one or more screens of this group.
TCR-CD3 inh – inhibitors of human TCR-CD3 interaction | TAMRA-labeled TCR probe fluorescence, biochemical | inhibition, % at 9.4 µM | actives 0.37% (n = 360,000) | AID 651800;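 further: recombinant mutant TCR 2C K166C tagged with TAMRA read by polarization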
ABHD4 inh – inhibits mouse alpha/beta hydrolase domain 4 | inhibition, % at 8.92 µM | purified mABHD4, FP-Rh probe fluorescence polarization | actives 0.54% (n = 370,000);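 active means inhibition exceeding the mean over every tested compound plus 3 SD, cut at about 30% in these data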
Target sequence (Q8VD66 whole entry, looked up, the tested form may be a part): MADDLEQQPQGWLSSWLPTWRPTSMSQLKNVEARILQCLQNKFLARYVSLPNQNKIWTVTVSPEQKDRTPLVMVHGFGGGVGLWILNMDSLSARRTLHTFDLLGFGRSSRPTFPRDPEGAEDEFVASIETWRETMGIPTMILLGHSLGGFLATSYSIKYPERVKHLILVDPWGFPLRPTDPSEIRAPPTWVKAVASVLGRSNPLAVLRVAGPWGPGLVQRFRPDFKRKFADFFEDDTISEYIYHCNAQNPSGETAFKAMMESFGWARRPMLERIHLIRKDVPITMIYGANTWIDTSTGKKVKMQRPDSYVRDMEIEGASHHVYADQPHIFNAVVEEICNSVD
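Material: mouse ABHD4 enzyme, wild type; Benchmarks: S159A mutant high control, sample median low control; Buffer or medium: HEPES pH 7.0, NaCl, Pluronic buffer; Signal: fluorescence polarization; Read-out: percent inhibition of probe binding, normalized to plate controls; Timing: pre-incubation 45 min, probe exposure 60 min, at 25 °C; Dosing: 8.92 µM, single dose.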
SIAE primary – human SIAE inhibition, primary screen. SIAE FP-Rh probe binding, fluorescence polarization. inhibition, % at 9.66 µM. actives 0.69% (n = 370,000). AID 1053197;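 active means inhibition above a cutoff: mean of compounds within the control limits plus 3 SD of those, cut at about 17% in these data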
HTRA1 inh – HTRA1 (human) protease inhibition; recombinant HTRA1, FP-rhodamine activity-based probe, fluorescence polarization; inhibition, % at 5.96 µM; actives 0.5% (n = 340,000); in the data active means inhibition above about 36%
PRMT1 inh – inhibitors of human PRMT1. Q99873. recombinant PRMT1, activity-based probe fluorescence polarization. actives 1.3% (n = 370,000). AID 652257. inhibition, % at 2.79 µM;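 active means inhibition above about 21% made by adding two undisclosed values, limit read from the data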
HTRA1 conf – confirmation of human HTRA1 inhibitors. actives 66% (n = 1,600). shares compounds with HTRA1 inh. inhibition, % at 5.96 µM. recombinant HTRA1, FP-rhodamine activity-based probe, fluorescence polarization;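 active means mean inhibition over three repeats above a set limit taken from the earlier primary screen, cut at about 37% in these data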;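 further: inhibitors block probe binding so polarization drops and inhibition rises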
BSA TAMRA ctr – BSA probe counter-screen for TCR-CD3 inhibitors. shares compounds with TCR-CD3 inh. TAMRA-labeled BSA probe fluorescence counterscreen. inhibition, % at 9.4 µM. actives 10% (n = 1,200). AID 652035; in the data active means inhibition above about 23%
TCR-CD3 conf – TCR-CD3 interaction inhibition, confirmation | TAMRA-labeled TCR probe fluorescence binding assay | inhibition, % at 9.4 µM | actives 48% (n = 1,200) | shares compounds with TCR-CD3 inh
PRMT1 inh conf – confirmation of human PRMT1 inhibitors; shares compounds with PRMT1 inh; recombinant His-PRMT1, activity-based probe fluorescence polarization; inhibition, % at 2.79 µM; actives 42% (n = 3,300);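 active means mean inhibition across replicates above the hit cutoff derived for the earlier primary screen, cut at about 22% in these data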
ABHD4 confirm – ABHD4 (mouse) inhibition, FP confirmation. shares compounds with ABHD4 inh. purified mABHD4, FP-Rh probe fluorescence polarization. inhibition, % at 8.92 µM. actives 55% (n = 1,800). AID 720658;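 active means mean inhibition across replicates above the hit cutoff set in the primary screen, cut at about 30% in these data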
Hits are given with their value; – = inactive; · = not tested or not shown; + = active, no number; ! = not active in a repeat. Unless noted, no stated cut-off is given here; in the data, active means inhibition above about 19%; inactive means the rest.

SMILES	TCR-CD3 inh	ABHD4 inh	SIAE primary	HTRA1 inh	PRMT1 inh	HTRA1 conf	ABHD4 confirm	others
CC1CCCC(C)N1/N=C/c1ccc(O)c(O)c1 (stereo unspecified)	23	36	–	43	–	–	–	BSA TAMRA ctr=–;TCR-CD3 conf=20
O=C(CC(Nc1ccccc1)C(=O)O)c1ccccc1 (stereo unspecified)	–	–	–	–	–	·	·
C#CCN1CC(N2CCN(CCO)CC2)CS1(=O)=O (stereo unspecified)	·	–	–	·	–	·	·
O=C(/C=C/c1ccc(O)c(O)c1)c1ccccc1O	–	36	–	60	–	68	–
Nc1scc2c(C(=O)N/N=C/c3ccc(Cl)cc3)nn(-c3ccccc3)c(=O)c12	–	44	–	41	22	–	–
Oc1ccc(/C=N/N2CCCCC2)c(O)c1O	–	31.0	–	38.3	23.5	–	–
CCOC(=O)C1=CCN(S(=O)(=O)c2ccc(C)cc2)C1c1ccccc1 (stereo unspecified)	–	–	–	·	–	·	·
Oc1ccccc1N=Cc1c(O)ccc2ccccc12	29	45	–	63	–	78	45	BSA TAMRA ctr=–;TCR-CD3 conf=37
COCCCN1C(=O)[C@H](CC(=O)N2CCSCC2)[C@]2(C(=O)OC)CCCCC=C12	·	–	–	·	–	·	·
CCCCNC(=O)C[C@H]1C[C@@]2(C(=O)OC)C(=C[C@H](C(C)C)O[C@@H]2C2CC2)N(Cc2ccc3c(c2)OCO3)C1=O	·	–	–	·	–	·	·
Cc1ccc2c(c1)c1c3n2CC(=C2C(=O)OC(C)(C)OC2=O)NC3CCC1 (stereo unspecified)	–	37.0	–	50.9	–	61.4	30.5
O=c1ccc2[n+]([O-])c3ccc(O)cc3oc-2c1	·	+	·	141	119	+	+	PRMT1 inh conf=69
O=[N+]([O-])c1cc(C(F)(F)F)cc([N+](=O)[O-])c1NN=C1CCCCC1	–	37	–	42	–	–	–
C=CCn1c(SCC(=O)c2ccc(O)c(O)c2)nnc1-c1ccccc1OC	–	29.5	–	58.6	–	48.9	–
CCOC(=O)C1CCN(C2=C(NS(=O)(=O)c3ccc(Br)cc3)C(=O)c3ccccc3C2=O)CC1	–	45	19	47	–	65	63
CC(C)(N[C@@H](Cc1c[nH]c2ccccc12)C(=O)NCCCc1ccccc1)C(=O)NCc1ccccc1	·	–	–	·	–	·	·
O=C(N/N=C/c1ccc(O)c(O)c1)NC12CC3CC(CC(C3)C1)C2	–	33	–	68	–	82	31
CC(C)(C)c1ccc(-c2nnc3sc(COc4ccccc4)nn23)cc1	·	–	–	·	–	·	·
O=[N+]([O-])c1ccccc1C1Nc2cccc3cccc(c23)N1	–	53	–	51	29	–	55
C/C(=N/NC(=O)c1cc(O)c(O)c(O)c1)c1ccc([N+](=O)[O-])cc1	55	32	–	76	–	57	–	BSA TAMRA ctr=–;TCR-CD3 conf=36
COc1ccccc1N1C(=O)CC(Nc2ccc(N3CCOCC3)cc2)C1=O (stereo unspecified)	–	46.1	–	44.1	21.8	–	–
Oc1ccc(N=Nc2ccccc2-c2nn[nH]n2)c(O)c1	–	68	–	42	–	67	71
COCC(=O)N(C[C@H]1[C@H](c2ccccc2)[C@@H](CO)N1C(=O)NC(C)C)C(C)C	·	–	–	·	–	·	·
O=[N+]([O-])c1ccc2c([N+](=O)[O-])ccc3c2c1CC3	–	40.1	–	53.6	–	38.4	90.5
O=c1[nH]nc(CNc2ccc(O)cc2)c2ccccc12	89	82	79	85	25	–	37	BSA TAMRA ctr=–;TCR-CD3 conf=–
SMILES	TCR-CD3 inh	ABHD4 inh	SIAE primary	HTRA1 inh	PRMT1 inh	HTRA1 conf	ABHD4 confirm	others
Cc1cc(C)n2c(Nc3ccc4c(c3)OCCO4)c(-c3cc4ccccc4o3)nc2n1	–	–	–	·	–	·	·
COc1ccc(NC(=O)C(Cl)=C(Cl)Cl)cn1	–	–	–	–	–	·	·
O=C(CNc1ccc2ccccc2c1)N/N=C/c1ccc(C(=O)O)cc1	–	–	–	–	–	·	·
Fc1cccc(Cl)c1CNc1ccc(N2CCCC2)cc1	–	32	–	47	–	–	49
COc1cc(NC(=O)C2CCCN(S(=O)(=O)c3cc(OC)ccc3OC)C2)cc(OC)c1 (stereo unspecified)	·	–	–	·	–	·	·
CN(C)c1ccc(NC2=C(Cl)C(=O)c3ccccc3C2=O)cc1	–	43	–	63	–	58	54
COC(=O)[C@]12C[C@H](CC(=O)N3CCSCC3)C(=O)N(CCC3=CCCCC3)C1=C[C@H](C(C)C)O[C@@H]2C1CC1	·	–	–	·	–	·	·
COc1ccc(NC(=S)N2CCN(C)CC2)cc1	–	–	–	·	–	·	·
NC(=NCCCCCCN=C(N)/N=C(\N)Nc1ccc(Cl)cc1)/N=C(\N)Nc1ccc(Cl)cc1	–	46!	–	42!	–	45	40
C=C1c2cccc(O)c2C(O)=C2C(=O)[C@]3(O)C(O)=C(C(N)=O)C(=O)[C@@H](N(C)C)[C@@H]3[C@@H](O)[C@H]12	52	79	69	53	52	–	–	BSA TAMRA ctr=–;TCR-CD3 conf=–;PRMT1 inh conf=26
CCNC(=S)N1CCN(Cc2ccccc2)CC1	–	–	–	–	–	·	·
COc1ccc(-n2c(=O)c3c4c(sc3n(CC(=O)Nc3cc(C)[nH]n3)c2=O)CCC4)c(OC)c1	–	–	–	–	–	·	·
O=c1cc2oc3cc(O)c(O)cc3c(-c3ccccc3[N+](=O)[O-])c-2cc1O	101	53	–	59	–	68	55	BSA TAMRA ctr=–;TCR-CD3 conf=83
COC(=O)C1=C(NC(=O)COc2ccc3ccccc3c2)CCS1	–	–	–	–	–	·	·
Cc1cc(C)cc(NC(=O)c2ccc([N+](=O)[O-])o2)c1	–	–	–	·	–	·	·
CCCCCCCCCCCCCCCC(O)C[N+](C)(C)CCO (stereo unspecified)	–	38	–	+	–	66	51
N/C(=N\OC(=O)c1ccc2c(c1)OCO2)c1cccc(Br)c1	–	–	–	–	–	·	·
C/C(=N\NC(=O)c1cc(C)nc2ccccc12)c1ccco1	–	–	–	–	–	·	·
Cc1c(Br)c(=O)oc2c(Br)c(O)c(O)cc12	25	51	–	64	29	83	53	BSA TAMRA ctr=–;TCR-CD3 conf=–;PRMT1 inh conf=35
CCCCOCCCNC(=O)C[C@H]1C[C@@]2(C(=O)OC)C(=C[C@H](C(C)C)O[C@@H]2C2CC2)N(Cc2ccc3c(c2)OCO3)C1=O	·	–	–	·	–	·	·
COc1cc(/C=C2/C(=O)NN(c3ccc(Cl)c(Cl)c3)C2=O)cc([N+](=O)[O-])c1O	–	60	–	38	26	42	80	PRMT1 inh conf=–
Oc1ccc(Br)cc1/C=N/n1c(-c2ccccc2)n[nH]c1=S	–	–	–	–	–	·	·
COc1ccc(Cn2ccc3ccc(-c4ccc5ccn(Cc6cccc(F)c6)c5c4)cc32)cc1	·	–	–	·	–	·	·
